{"data": "Published values pooled from the literature", "DHFR": "Dihydrofolate reductase (DHFR, Homo sapiens, UniProt P00374)", "HTR2B": "5-hydroxytryptamine receptor 2B (HTR2B, Homo sapiens, UniProt P41595)", "TOP2A": "DNA topoisomerase 2-alpha (TOP2A, Homo sapiens, UniProt P11388)", "FAAH": "Fatty-acid amide hydrolase 1 (FAAH, Homo sapiens, UniProt O00519)"}
{"Compound": "Nc1nc(N)c(OCCCOc2ccccc2CCC(=O)O)c(-c2ccc(C(F)(F)F)cc2)n1", "target": "DHFR", "effect on": "enzyme activity", "action": "inhibitor", "IC50": "> 5 µM"}
{"Compound": "Cc1[nH]c2ccccc2c1C(=O)C(C)N1CCC(c2nccn2C)C1 (stereo not drawn)", "target": "HTR2B", "effect on": "calcium signal", "action": "antagonist", "IC50": "0.0369 µM"}
{"Compound": "S=C(NN=Cc1ccc(N2CCCCC2)cc1)Nc1c(Cl)cccc1Cl", "target": "DHFR", "effect on": "enzyme activity", "action": "inhibitor", "IC50": "36.3 µM"}
{"Compound": "O=c1nc(SCc2ccc(C(F)(F)F)cc2)nc(SCc2ccc3sccc3c2)[nH]1", "target": "TOP2A", "effect on": "enzyme activity", "action": "inhibitor", "IC50": "16.3 µM"}
{"Compound": "COc1ccc(NC(=S)NN=Cc2ccc(N3CCCCC3)cc2)cc1", "target": "DHFR", "effect on": "enzyme activity", "action": "inhibitor", "IC50": "44.6 µM"}
{"Compound": "CC(=O)Nc1ccc(Nc2nc(-c3sc(N)nc3C)cs2)cc1", "target": "Lysyl oxidase homolog 1 (LOXL1, Homo sapiens, UniProt Q08397)", "effect on": "enzyme activity", "action": "inhibitor", "method": "fluorescence", "setting": "with preincubation", "IC50": "> 10 µM"}
{"Compound": "Cc1cccc(OCCCC(=O)N2CCNCc3ccccc32)c1", "target": "HTR2B", "effect on": "calcium signal", "action": "antagonist", "IC50": "16.9 µM"}
{"Compound": "O=c1cc(-c2ccc(O)cc2)oc2c([C@@H]3OC[C@H](O)[C@H](O)[C@H]3O)c(O)c([C@@H]3O[C@H](CO)[C@@H](O)[C@H](O)[C@H]3O)c(O)c12", "target": "Calcium/calmodulin-dependent protein kinase type II subunit alpha (CAMK2A, Homo sapiens, UniProt Q9UQM7)", "effect on": "enzyme activity", "action": "inhibitor", "IC50": "86.1 µM"}
{"Compound": "S=C(NN=Cc1ccc(N2CCCCC2)cc1)Nc1ccc(Cl)cc1", "target": "DHFR", "effect on": "enzyme activity", "action": "inhibitor", "IC50": "18.4 µM"}
{"Compound": "O=C(C=Cc1ccc(O)c(O)c1)OCCc1ccccc1", "target": "DHFR", "effect on": "enzyme activity", "action": "inhibitor", "method": "absorbance", "IC50": "11.5 µM"}
{"Compound": "O=c1nc(SCc2cc(F)cc(C(F)(F)F)c2)nc(SCc2nc3ccccc3[nH]2)[nH]1", "target": "TOP2A", "effect on": "enzyme activity", "action": "inhibitor", "IC50": "31.7 µM"}
{"Compound": "S=C(NCc1ccc(Cl)cc1)NN=Cc1ccc(N2CCCCC2)cc1", "target": "DHFR", "effect on": "enzyme activity", "action": "inhibitor", "IC50": "20.6 µM"}
{"Compound": "O=C(Nc1ccc(-c2cccc3ncccc23)cc1)C1CCN(S(=O)(=O)c2ccccc2Cl)CC1", "target": "FAAH", "effect on": "enzyme activity", "action": "inhibitor", "method": "fluorescence", "IC50": "0.0196 µM"}
{"Compound": "O=C(C=Cc1ccc(O)c(O)c1)Oc1ccccc1", "target": "DHFR", "effect on": "enzyme activity", "action": "inhibitor", "method": "absorbance", "IC50": "15.4 µM"}
{"Compound": "O=C1C(N2CCC(c3cn[nH]n3)C2)CCN1c1cccc(Cl)c1 (stereo not drawn)", "target": "HTR2B", "effect on": "calcium signal", "action": "antagonist", "IC50": "7.25 µM"}
{"Compound": "O=c1nc(SCc2cc(F)cc(C(F)(F)F)c2)nc(SCc2ccc3sccc3c2)[nH]1", "target": "TOP2A", "effect on": "enzyme activity", "action": "inhibitor", "IC50": "13.3 µM"}
{"Compound": "Cc1cccc(C)c1NC(=S)NN=Cc1ccc(N2CCCCC2)cc1", "target": "DHFR", "effect on": "enzyme activity", "action": "inhibitor", "IC50": "18.3 µM"}
{"Compound": "O=C(C=Cc1ccc(O)c(O)c1)OCc1ccccc1", "target": "DHFR", "effect on": "enzyme activity", "action": "inhibitor", "method": "absorbance", "IC50": "12.6 µM"}
{"Compound": "Fc1ccc(NC(=S)NN=Cc2ccc(N3CCCCC3)cc2)cc1", "target": "DHFR", "effect on": "enzyme activity", "action": "inhibitor", "IC50": "24.6 µM"}
{"Compound": "O=C(Nc1ccc(-c2ccc3ccccc3n2)cc1)C1CCN(S(=O)(=O)c2ccccc2Cl)CC1", "target": "FAAH", "effect on": "enzyme activity", "action": "inhibitor", "method": "fluorescence", "IC50": "0.0035 µM"}
{"Compound": "Cc1cccc(C(CO)N2CCN(Cc3cc(O)ccc3Cl)CC2)c1 (stereo not drawn)", "target": "HTR2B", "effect on": "calcium signal", "action": "antagonist", "IC50": "0.691 µM"}
{"Compound": "O=C(C=Cc1ccc(O)c(O)c1)Oc1cccc2cccnc12", "target": "DHFR", "effect on": "enzyme activity", "action": "inhibitor", "method": "absorbance", "IC50": "13 µM"}
{"Compound": "CN(C(=O)c1cn[nH]n1)C1CCN(CCc2cccc(Cl)c2Cl)C1 (stereo not drawn)", "target": "HTR2B", "effect on": "calcium signal", "action": "antagonist", "IC50": "5.53 µM"}
{"Compound": "S=C(NCCc1ccccc1)NN=Cc1ccc(N2CCCCC2)cc1", "target": "DHFR", "effect on": "enzyme activity", "action": "inhibitor", "IC50": "22.9 µM"}
{"Compound": "Cc1[nH]c2ccccc2c1SCCNC(=O)C1NCCC1C1CC1 (stereo not drawn)", "target": "HTR2B", "effect on": "calcium signal", "action": "antagonist", "IC50": "5.36 µM"}
{"Compound": "O=C(Nc1ccc(-c2ccc3cccnc3c2)cc1)C1CCN(S(=O)(=O)c2ccccc2Cl)CC1", "target": "FAAH", "effect on": "enzyme activity", "action": "inhibitor", "method": "fluorescence", "IC50": "0.0105 µM"}
{"Compound": "O=C1CC(CCNCc2ccc(-c3cccc(Br)c3)o2)CN1 (stereo not drawn)", "target": "HTR2B", "effect on": "calcium signal", "action": "antagonist", "IC50": "8.62 µM"}
{"Compound": "S=C(NN=Cc1ccc(N2CCCCC2)cc1)Nc1cccc(Br)c1", "target": "DHFR", "effect on": "enzyme activity", "action": "inhibitor", "IC50": "30.2 µM"}
{"Compound": "COc1ccccc1CC1CCN(CC(=O)c2cc(C)[nH]c2C)C1 (stereo not drawn)", "target": "5-hydroxytryptamine receptor 2C (HTR2C, Homo sapiens, UniProt P28335)", "effect on": "calcium signal", "action": "antagonist", "IC50": "23 µM"}
{"Compound": "Cc1nc(CSc2nc(SCc3ccc(C(F)(F)F)cc3)nc(=O)[nH]2)cs1", "target": "TOP2A", "effect on": "enzyme activity", "action": "inhibitor", "IC50": "64.7 µM"}
